# From ChEMBL document CHEMBL1208768, “Synthesis, selective anti-Helicobacter pylori activity, and cytotoxicity of novel N-substituted-2-oxo-2H-1-benzopyran-3-carboxamides” (Bioorg Med Chem Lett, 2010)
# Activity calls are given as the source filed them. The rule behind the calls is not given here.
# Legend:
# [1] = system: Staphylococcus aureus; assay: Antibacterial activity against Staphylococcus aureus after 18 to 22 hrs by broth microdilution method; type: functional
# Outline: (§1)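 Clinical respiratory-tract isolates from patients, subcultured for purity and identified conventionally. Broth microdilution per NCCLS in Mueller–Hinton II broth; each plate had growth controls (bacteria, no compound) and medium-only controls. Incubation 18–22 h at 35 °C. MIC taken as the lowest concentration giving complete growth inhibition by unaided eye.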
# [2] = system: Staphylococcus epidermidis; assay: Antibacterial activity against Staphylococcus epidermidis after 18 to 22 hrs by broth microdilution method; type: functional; outline: as §1
# [3] = system: Staphylococcus hominis; assay: Antibacterial activity against Staphylococcus hominis after 18 to 22 hrs by broth microdilution method; type: functional; outline: as §1
# [4] = system: Staphylococcus haemolyticus; assay: Antibacterial activity against Staphylococcus haemolyticus after 18 to 22 hrs by broth microdilution method; type: functional; outline: as §1
# [5] = system: Enterococcus faecalis; assay: Antibacterial activity against Streptococcus faecalis after 18 to 22 hrs by broth microdilution method; type: functional; outline: as §1
# [6] = system: Escherichia coli; assay: Antibacterial activity against Escherichia coli after 18 to 22 hrs by broth microdilution method; type: functional; outline: as §1
# [7] = system: Klebsiella pneumoniae; assay: Antibacterial activity against Klebsiella pneumoniae after 18 to 22 hrs by broth microdilution method; type: functional; outline: as §1
# [8] = system: Klebsiella oxytoca; assay: Antibacterial activity against Klebsiella oxytoca after 18 to 22 hrs by broth microdilution method; type: functional; outline: as §1
# [9] = system: Enterobacter; assay: Antibacterial activity against Enterobacter after 18 to 22 hrs by broth microdilution method; type: functional; outline: as §1
# [10] = system: Klebsiella aerogenes; assay: Antibacterial activity against Enterobacter aerogenes after 18 to 22 hrs by broth microdilution method; type: functional; outline: as §1
# [11] = system: Citrobacter freundii; assay: Antibacterial activity against Citrobacter freundii after 18 to 22 hrs by broth microdilution method; type: functional; outline: as §1
# [12] = system: Proteus vulgaris; assay: Antibacterial activity against Proteus vulgaris after 18 to 22 hrs by broth microdilution method; type: functional; outline: as §1
# [13] = system: Candida albicans; assay: Antifungal activity against Candida albicans after 24 hrs by broth microdilution method; type: functional
# Outline: (§2)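 Candida isolates from respiratory-tract specimens, tested by NCCLS broth microdilution in Sabouraud dextrose broth. Serial compound dilutions inoculated to 10³/mL, with fungus-only and medium-only controls. Incubated 24 h at 37 °C. MIC was the lowest concentration with complete visible growth inhibition.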
# [14] = system: [Candida] sake; assay: Antifungal activity against Candida sake after 24 hrs by broth microdilution method; type: functional; details: Fermentozyma sake; outline: as §2
# [15] = system: Pichia kudriavzevii; assay: Antifungal activity against Candida krusei after 24 hrs by broth microdilution method; type: functional; outline: as §2
# [16] = Solubility of the compound in DMSO at 0.0039 to 128 ug/mL; type: physicochemical
# [17] = system: AGS; assay: Antiinflammatory activity in human AGS cells assessed as inhibition of IL-8 production at 5 ug/mL after 24 hrs; type: functional, cell-based
# Outline: (§3)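 AGS gastric adenocarcinoma cells were grown in F-12K with 10% FBS. They were seeded at 1 × 10⁵/mL for 24 h, preincubated 1 h with compound at 5 or 0.5 µg/mL, then exposed to H. pylori.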
# [18] = system: AGS; assay: Antiinflammatory activity in human AGS cells assessed as inhibition of IL-8 production at 0.5 ug/mL after 24 hrs; type: functional, cell-based; outline: as §3
MIC [1] [µg/mL],MIC [2] [µg/mL],MIC [3] [µg/mL],MIC [5] [µg/mL],MIC [6] [µg/mL],MIC [7] [µg/mL],MIC [8] [µg/mL],MIC [9] [µg/mL],MIC [10] [µg/mL],MIC [11] [µg/mL],MIC [12] [µg/mL],MIC [13] [µg/mL],MIC [14] [µg/mL],MIC [15] [µg/mL],solubility [16],SMILES,MIC [4] [µg/mL],inhibition [17],inhibition [18]
> 128,> 128,> 128,> 128,> 128,> 128,> 128,> 128,> 128,> 128,> 128,> 128,> 128,> 128,Insoluble,CCOC(=O)c1ccc(NC(=O)c2cc3cc([N+](=O)[O-])ccc3oc2=O)cc1,> 128,inactive,inactive
> 128,> 128,> 128,> 128,> 128,> 128,> 128,> 128,> 128,> 128,> 128,> 128,> 128,> 128,Insoluble,CCOC(=O)c1ccc(NC(=O)c2cc3ccc(OC)cc3oc2=O)cc1,> 128,inactive,inactive
> 128,> 128,> 128,> 128,> 128,> 128,> 128,> 128,> 128,> 128,> 128,> 128,> 128,> 128,Insoluble,Cc1ccc2oc(=O)c(C(=O)Nc3ccc(C(=O)O)cc3)cc2c1,> 128,inactive,inactive
